The values that follow come from ChEMBL document CHEMBL1123816, “Synthesis and antidepressant properties of novel 2-substituted 4,5-dihydro-1H-imidazole derivatives” (J Med Chem, 1987).

Structures are written as SMILES.

The target of test [1] is T1, Adrenergic receptor alpha-2 (Rattus norvegicus, UniProt P22086+P19328+P22909).
T1 sequence (P22086 whole entry): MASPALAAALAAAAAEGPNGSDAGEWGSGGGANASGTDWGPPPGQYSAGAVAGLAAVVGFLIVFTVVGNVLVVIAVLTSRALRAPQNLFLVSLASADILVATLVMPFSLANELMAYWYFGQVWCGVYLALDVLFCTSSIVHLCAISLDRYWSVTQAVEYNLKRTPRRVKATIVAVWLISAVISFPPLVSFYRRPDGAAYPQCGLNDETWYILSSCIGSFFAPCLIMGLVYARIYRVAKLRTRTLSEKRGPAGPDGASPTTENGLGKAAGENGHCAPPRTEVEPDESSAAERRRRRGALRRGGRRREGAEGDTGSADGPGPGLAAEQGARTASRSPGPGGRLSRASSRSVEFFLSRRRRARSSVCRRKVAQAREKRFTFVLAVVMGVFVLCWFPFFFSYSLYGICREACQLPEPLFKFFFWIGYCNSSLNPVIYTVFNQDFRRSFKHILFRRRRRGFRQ
T1 sequence (P19328 whole entry): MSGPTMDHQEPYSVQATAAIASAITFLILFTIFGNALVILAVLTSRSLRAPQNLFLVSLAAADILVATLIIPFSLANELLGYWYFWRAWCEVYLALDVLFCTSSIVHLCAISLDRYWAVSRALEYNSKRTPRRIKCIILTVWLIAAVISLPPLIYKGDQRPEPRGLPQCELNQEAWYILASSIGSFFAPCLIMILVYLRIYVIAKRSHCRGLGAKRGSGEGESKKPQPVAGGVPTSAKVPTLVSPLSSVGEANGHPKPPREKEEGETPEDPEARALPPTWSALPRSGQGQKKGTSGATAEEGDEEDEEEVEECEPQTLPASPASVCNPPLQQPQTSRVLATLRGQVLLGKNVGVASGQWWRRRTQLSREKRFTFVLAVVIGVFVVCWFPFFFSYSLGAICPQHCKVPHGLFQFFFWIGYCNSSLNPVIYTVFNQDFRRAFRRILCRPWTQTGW
T1 sequence (P22909 whole entry): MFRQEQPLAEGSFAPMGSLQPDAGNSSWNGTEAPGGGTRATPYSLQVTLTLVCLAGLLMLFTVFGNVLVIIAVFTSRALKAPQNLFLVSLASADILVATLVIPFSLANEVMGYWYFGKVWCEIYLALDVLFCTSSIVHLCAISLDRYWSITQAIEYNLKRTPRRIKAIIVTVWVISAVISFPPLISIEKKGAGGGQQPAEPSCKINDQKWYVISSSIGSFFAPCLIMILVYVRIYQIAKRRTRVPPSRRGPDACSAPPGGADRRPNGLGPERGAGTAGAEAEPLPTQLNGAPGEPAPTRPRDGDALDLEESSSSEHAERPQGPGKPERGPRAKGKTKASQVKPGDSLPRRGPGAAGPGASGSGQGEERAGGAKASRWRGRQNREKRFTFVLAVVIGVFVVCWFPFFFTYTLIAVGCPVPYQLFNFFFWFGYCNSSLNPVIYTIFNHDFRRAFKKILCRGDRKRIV
The test can be described thus: (§1) Ability to displace [3H]clonidine from alpha-2 adrenergic receptor in rat brain homogenates in vitro. The class given is tissue-based.

Test [2] deals with T1, Adrenergic receptor alpha-2. The test can be described thus: (§2) In vitro antagonistic activity against alpha-2 adrenergic receptor in isolated electrically stimulated rat vas deferens (clonidine-induced decrease in twitch height). The class given is functional, tissue-based.
The test system of test [3] is Rattus norvegicus. The test can be described thus: Minimum effective dose required for inhibition of serotonin uptake was determined by PCA method in rat by peroral administration. The test is classed as functional. To be noted: po, read-out: MED. Put shortly: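 Fasted male Sprague–Dawley rats (160–200 g) given test compound orally in water (10 mL/kg) 15 min before p-chloroamphetamine 3 mg/kg ip. Forebrain taken 3 h later, extracted in acidified butanol then heptane/0.1 N HCl. Serotonin in aqueous phase measured fluorometrically after o-phthalaldehyde condensation (excitation 360 nm). Minimum effective dose reported.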

For test [4], the target named is T1, Adrenergic receptor alpha-2. Described as §2. The test is classed as functional, tissue-based. The source holds these as a separate data set.
Test [5] has the same target. The description is as §1. The class given is tissue-based. The gist of the method: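 Rat cerebral cortex homogenized in 50 mM Tris pH 7.7, washed twice by centrifugation at 48000g, resuspended in 50 volumes. Membranes incubated with 0.4 nM [3H]clonidine plus varied test concentrations, 30 min at 25 °C. Nonspecific binding defined with 1 μM unlabeled clonidine. GF/B filtration, scintillation counting. Run in triplicate; logit plot IC50 converted to apparent Ki (Cheng–Prusoff).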
The source holds these as a separate data set.

The species named for test [6] is Rattus norvegicus. The test can be described thus: Inhibition of [3H]-dopamine uptake into rat brain synaptosomes in vitro;Values ranges from :18-39. The class given is functional. Put shortly: (§3)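 Male Sprague–Dawley rat (180–240 g) cortex (NE, 5-HT) or striatum (DA) crude P2 synaptosomes in 0.32 M sucrose. Preincubated 5 min at 25 °C with drug in Krebs–Ringer phosphate containing ascorbate, EDTA, nialamide; 0.1 μM final [3H]amine added for 5 min. Stopped by cold saline and GF/B filtration; nonspecific uptake at 4 °C. IC50 with 95% limits computed.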

In test [7] the test system is Mus musculus. The test can be described thus: Effective dose required to antagonise clonidine-induced antinociception(ACA) in mouse by peroral administration at maximum response 100. The class given is functional.
The species named for test [8] is Rattus norvegicus. The test can be described thus: Inhibition of [3H]norepinephrine uptake into rat brain synaptosomes in vitro;Values ranges from :20-180. The class given is functional. Put shortly:
as §3

The test system of test [9] is Mus musculus. The test can be described thus: Effective dose required for inhibition of tetrabenazine-induced ptosis in mouse by peroral administration; Values ranges from 12-25. The settings on record: po.
The species named for test [10] is Rattus norvegicus. Kind of test: Inhibition of [3H]5-HT uptake into rat brain synaptosomes in vitro Values ranges from: 0.3-0.5. The class given is functional. Put shortly:
as §3

The species entered for test [11] is Rattus norvegicus. Kind of test: Inhibition of [3H]norepinephrine uptake into rat brain synaptosomes in vitro;Value ranges from:1.9-4.4. The test is classed as functional. Put shortly: as §3
Test [12] is filed under the species Rattus norvegicus. Kind of test: Inhibition of [3H]dopamine uptake into rat brain synaptosomes in vitro;Value ranges from:2.5-4.5. The test is classed as functional. Put shortly: as §3
In test [13] the test system is Mus musculus. The test can be described thus: Effective dose required to antagonise clonidine-induced antinociception(ACA) in mouse by peroral administration;Values ranges from: 15-86. The test is classed as functional. To be noted: po.
Test [14] has as its system Mus musculus. The test can be described thus: Effective dose required for inhibition of tetrabenazine-induced ptosis in mouse by peroral administration at maximum response 30. The class given is functional.
The species named for test [15] is Rattus norvegicus. The test can be described thus: Inhibition of [3H]5-HT uptake into rat brain synaptosomes in vitro;Value ranges from:0.2-0.8. The class given is functional. Put shortly: as §3

What is called Ki is the dissociation constant of the complex between target and ligand, obtained from inhibition or displacement. Low readings indicate tighter binding, high ones weaker binding. As usually defined, the pA2 is the negative logarithm of the molar antagonist concentration that doubles the agonist concentration needed for the same response. What is called IC50 is the concentration at which inhibition is half-maximal. High values mean weaker potency, low ones greater potency. For orientation: Inhibition means the share of the control response that was lost under treatment. A lower Inhibition goes with a response near the control. In general, ED50 refers to the midpoint of the dose-response relation. Read a low ED50 as greater potency. Take `CC1=C(CC2=NCCN2)CCc2ccccc21.Cl`: the Ki in test [1] and in [5] was 0.012 µM throughout. For the same compound, the pA2 in test [2] and in test [4] was 7.19 throughout. Also, the minimal effective dose in [3] came out at 30 mg/kg. The values for the IC50 in test [6], in test [8] and in test [10] were 26 µM, 60 µM and 0.4 µM, respectively. The compound also gave an Inhibition in test [7] of 50%. Also, the ED50 in test [9] is 18 mg/kg.

Turning to `C1=C(CC2=NCCN2)CCc2ccccc21.Cl` [NAPAMEZOLE HYDROCHLORIDE], the Ki in test [1] and in test [5] was 0.023 µM throughout. In addition, the pA2 in [2] and in [4] was 7.76 throughout. In test [3], the minimal effective dose was 30 mg/kg. Besides, the IC50 was 2.9 µM in test [11], 3.3 µM in test [12] and 0.4 µM in [15]. Further, the ED50 in test [13] turned out to be 36 mg/kg. Also, the Inhibition in [14] worked out at 35%.
